Measurements as given in ChEMBL document CHEMBL4330069, “Boosting the efficacy of anti-MRSA β-lactam antibiotics via an easily accessible, non-cytotoxic and orally bioavailable FtsZ inhibitor” (Eur J Med Chem, 2019).
≈ marks a conversion by molar mass, not a printed value.

What was measured:
Staphylococcus aureus [1] = test: Synergistic antibacterial activity against multidrug-resistant Staphylococcus aureus isolate 2973 in presence of cloxacillin by broth microdilution assay; type: functional
Method in brief: (§1)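 CLSI broth microdilution on clinical MRSA isolates. MICs were measured for the β-lactam alone, the test agent alone and the two combined. Compounds were dissolved in DMSO, and growth inhibition was scored by eye. FIC index is the sum, over both agents, of MIC in combination divided by MIC alone. An FIC index ≤0.5 was taken as synergy.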

Staphylococcus aureus [2] = test: Synergistic antibacterial activity against multidrug-resistant Staphylococcus aureus isolate 2490 in presence of cefuroxime by broth microdilution assay; type: functional
Method in brief: (§2)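 Clinical MRSA isolate panel; compound and β-lactam tested alone and in combination by CLSI broth microdilution, compounds dissolved in DMSO, growth inhibition scored by eye, run in duplicate. FIC index = FIC(compound) + FIC(drug), each the MIC in combination divided by the MIC alone; an index ≤ 0.5 was called synergy.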

Staphylococcus aureus [3] = test: Synergistic antibacterial activity against multidrug-resistant Staphylococcus aureus isolate 2895 in presence of meropenem by broth microdilution assay; type: functional; method in brief: as §1
Staphylococcus aureus [4] = test: Antibacterial activity against multidrug-resistant Staphylococcus aureus isolate 1136 by broth microdilution assay; type: functional
Method in brief: (§3)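 Broth microdilution MIC per CLSI guidelines against clinical MRSA isolates, for β-lactams and test compound alone and in combination. Compounds were dissolved in DMSO. Growth was read by eye, in duplicate. FIC index = FIC(compound) + FIC(drug); synergy defined as FIC index ≤0.5.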

Staphylococcus aureus [5] = test: Synergistic antibacterial activity against multidrug-resistant Staphylococcus aureus isolate 256 assessed as fractional Inhibitory concentration index in presence of meropenem by broth microdilution assay; type: functional
Staphylococcus aureus [6] = test: Antibacterial activity against multidrug-resistant Staphylococcus aureus isolate 2901 by broth microdilution assay; type: functional; method in brief: as §3
Staphylococcus aureus [7] = test: Antibacterial activity against Staphylococcus aureus ATCC 29213 after 20 hrs; type: functional; conditions: ATCC 29213, 20 h
Method in brief: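 Broth microdilution MIC per CLSI guidelines, compounds dissolved in DMSO. Resistant mutants were selected by serial passage of ATCC 29213 in LB at 37 °C with shaking at 250 rpm. Each 20 h culture started at half the MIC, and the concentration was doubled at each transfer. Growth inhibition was read by eye, in duplicate.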

Escherichia coli = test: Antibacterial activity against Escherichia coli ATCC 25922 by broth microdilution assay; type: functional
Method in brief: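 Broth microdilution per CLSI guidelines; compounds dissolved in DMSO; single agents tested; growth inhibition read by eye; run in duplicate (table footnote states at least triplicates).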

Staphylococcus aureus [8] = test: Synergistic antibacterial activity against multidrug-resistant Staphylococcus aureus isolate 3332 assessed as fractional Inhibitory concentration index in presence of meropenem by broth microdilution assay; type: functional
Staphylococcus aureus [9] = test: Synergistic antibacterial activity against multidrug-resistant Staphylococcus aureus isolate 231 in presence of cefuroxime by broth microdilution assay; type: functional; method in brief: as §2
Staphylococcus aureus [10] = test: Synergistic antibacterial activity against multidrug-resistant Staphylococcus aureus isolate 2919 assessed as fractional Inhibitory concentration index in presence of methicillin by broth microdilution assay; type: functional
Staphylococcus aureus [11] = test: Synergistic antibacterial activity against multidrug-resistant Staphylococcus aureus isolate 774 in presence of cefuroxime by broth microdilution assay; type: functional
Staphylococcus aureus [12] = test: Synergistic antibacterial activity against multidrug-resistant Staphylococcus aureus isolate 3267 assessed as fractional Inhibitory concentration index in presence of cefuroxime by broth microdilution assay; type: functional
Staphylococcus aureus [13] = test: Synergistic antibacterial activity against multidrug-resistant Staphylococcus aureus isolate 2516 in presence of cefuroxime by broth microdilution assay; type: functional; method in brief: as §1
Staphylococcus aureus [14] = test: Antibacterial activity against multidrug-resistant Staphylococcus aureus isolate 1717 by broth microdilution assay; type: functional; method in brief: as §3
Staphylococcus aureus [15] = test: Synergistic antibacterial activity against multidrug-resistant Staphylococcus aureus isolate 2516 in presence of methicillin by broth microdilution assay; type: functional; method in brief: as §1
Staphylococcus aureus [16] = test: Synergistic antibacterial activity against multidrug-resistant Staphylococcus aureus isolate 2728 assessed as fractional Inhibitory concentration index in presence of cloxacillin by broth microdilution assay; type: functional
Staphylococcus aureus [17] = test: Synergistic antibacterial activity against multidrug-resistant Staphylococcus aureus isolate 1449 in presence of meropenem by broth microdilution assay; type: functional; method in brief: as §2
Staphylococcus aureus [18] = test: Antibacterial activity against multidrug-resistant Staphylococcus aureus isolate 200 by broth microdilution assay; type: functional; method in brief: as §3
Staphylococcus aureus [19] = test: Synergistic antibacterial activity against multidrug-resistant Staphylococcus aureus isolate 1449 in presence of cefuroxime by broth microdilution assay; type: functional; method in brief: as §2
Staphylococcus aureus [20] = test: Synergistic antibacterial activity against multidrug-resistant Staphylococcus aureus isolate 2516 assessed as fractional Inhibitory concentration index in presence of cloxacillin by broth microdilution assay; type: functional
Method in brief: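 CLSI broth microdilution run on clinical MRSA isolates with each β-lactam alone, the test agent alone, and the two combined; agents dissolved in DMSO. Growth inhibition was read by eye. FIC index = FIC(compound) + FIC(β-lactam), where each FIC is the MIC in combination divided by the MIC alone. An index ≤0.5 was taken as synergy.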

[21] = AUC (0 to infinity) in Sprague-Dawley rat at 50 mg/kg, po by UPLC-MS/MS analysis; type: ADME, organism-based; parameters: dose 50 mg/kg, route oral, time infinity; conditions: in vivo
Staphylococcus aureus [22] = test: Synergistic antibacterial activity against multidrug-resistant Staphylococcus aureus isolate 1344 in presence of cloxacillin by broth microdilution assay; type: functional; method in brief: as §2
Staphylococcus aureus [23] = test: Synergistic antibacterial activity against multidrug-resistant Staphylococcus aureus isolate 2224 in presence of meropenem by broth microdilution assay; type: functional; method in brief: as §2
Staphylococcus aureus [24] = test: Synergistic antibacterial activity against multidrug-resistant Staphylococcus aureus isolate 774 assessed as fractional Inhibitory concentration index in presence of cloxacillin by broth microdilution assay; type: functional
Staphylococcus aureus [25] = test: Antibacterial activity against multidrug-resistant Staphylococcus aureus isolate 3589 by broth microdilution assay; type: functional; method in brief: as §3
Staphylococcus aureus [26] = test: Synergistic antibacterial activity against multidrug-resistant Staphylococcus aureus isolate 254 assessed as fractional Inhibitory concentration index in presence of meropenem by broth microdilution assay; type: functional
[27] = Half life in Sprague-Dawley rat at 1 mg/kg, iv by UPLC-MS/MS analysis; type: ADME, organism-based; conditions: in vivo
Method in brief: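 Male Sprague–Dawley rats (250-280 g) dosed IV at 1 mg/kg or by oral feeding at 50 mg/kg. Jugular blood taken from 5 to 420 min (IV) or 2 to 600 min (oral). Plasma proteins precipitated with methanol, then analysed by UPLC-MS/MS with positive ESI. Parameters from non-compartmental analysis.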

Staphylococcus aureus [28] = test: Antibacterial activity against multidrug-resistant Staphylococcus aureus isolate 254 by broth microdilution assay; type: functional; method in brief: as §3
Staphylococcus aureus [29] = test: Synergistic antibacterial activity against multidrug-resistant Staphylococcus aureus isolate 1344 in presence of meropenem by broth microdilution assay; type: functional; method in brief: as §2
Staphylococcus aureus [30] = test: Synergistic antibacterial activity against multidrug-resistant Staphylococcus aureus isolate 774 in presence of cloxacillin by broth microdilution assay; type: functional
Staphylococcus aureus [31] = test: Synergistic antibacterial activity against multidrug-resistant Staphylococcus aureus isolate 1136 in presence of amoxicillin by broth microdilution assay; type: functional; method in brief: as §3
Staphylococcus aureus [32] = test: Synergistic antibacterial activity against multidrug-resistant Staphylococcus aureus isolate 2973 assessed as fractional Inhibitory concentration index in presence of cefuroxime by broth microdilution assay; type: functional
Staphylococcus aureus [33] = test: Synergistic antibacterial activity against multidrug-resistant Staphylococcus aureus isolate 256 in presence of methicillin by broth microdilution assay; type: functional; method in brief: as §1
Staphylococcus aureus [34] = test: Synergistic antibacterial activity against multidrug-resistant Staphylococcus aureus isolate 1749 in presence of amoxicillin by broth microdilution assay; type: functional; method in brief: as §2

SMILES: CCCCCCCCCNc1ccc(F)c(C(N)=O)c1F
- MIC (Staphylococcus aureus [1]): 1 µg/mL
- MIC (Staphylococcus aureus [2]): 2 µg/mL
- MIC (Staphylococcus aureus [3]): 2 µg/mL
- MIC (Staphylococcus aureus [4]): 16 µg/mL (≈ 53.6 µM)
- fractional inhibitory concentration index (FICI) (Staphylococcus aureus [5]): 4
- MIC (Staphylococcus aureus [6]): 512 µg/mL (≈ 1720 µM)
- MIC (Staphylococcus aureus [7]): 1 µg/mL (≈ 3.35 µM)
- MIC (Escherichia coli): > 64 µg/mL
- fractional inhibitory concentration index (FICI) (Staphylococcus aureus [8]): 2.3
- MIC (Staphylococcus aureus [9]): 4 µg/mL
- fractional inhibitory concentration index (FICI) (Staphylococcus aureus [10]): 0.4
- MIC (Staphylococcus aureus [11]): 2 µg/mL
- fractional inhibitory concentration index (FICI) (Staphylococcus aureus [12]): 0
- MIC (Staphylococcus aureus [13]): 2 µg/mL
- MIC (Staphylococcus aureus [14]): 2 µg/mL (≈ 6.7 µM)
- MIC (Staphylococcus aureus [15]): 4 µg/mL
- fractional inhibitory concentration index (FICI) (Staphylococcus aureus [16]): 1
- MIC (Staphylococcus aureus [17]): 4 µg/mL
- MIC (Staphylococcus aureus [18]): 1020 µg/mL (≈ 3430 µM)
- MIC (Staphylococcus aureus [19]): 2 µg/mL
- fractional inhibitory concentration index (FICI) (Staphylococcus aureus [20]): 0.2
- AUC(0-inf) [21]: 10300 ng·h/mL
- MIC (Staphylococcus aureus [22]): 1 µg/mL
- MIC (Staphylococcus aureus [23]): 8 µg/mL
- fractional inhibitory concentration index (FICI) (Staphylococcus aureus [24]): 0.5
- MIC (Staphylococcus aureus [25]): 8 µg/mL (≈ 26.8 µM)
- fractional inhibitory concentration index (FICI) (Staphylococcus aureus [26]): 1.5
- half-life [27]: 5.5 h
- MIC (Staphylococcus aureus [28]): 16 µg/mL (≈ 53.6 µM)
- MIC (Staphylococcus aureus [29]): 16 µg/mL
- MIC (Staphylococcus aureus [30]): 1 µg/mL
- MIC (Staphylococcus aureus [31]): 16 µg/mL
- fractional inhibitory concentration index (FICI) (Staphylococcus aureus [32]): 0.5
- MIC (Staphylococcus aureus [33]): 4 µg/mL
- MIC (Staphylococcus aureus [34]): 2 µg/mL
